High-throughput results as filed in PubChem.
HSV augment = increases HSV replication in cells; HSV replication augmentation in cells, fold increase; maximum fold increase; actives 0.005% (n = 220,000); in the data active means maximum fold increase above about 1.5; inconclusive means no clear call, values can overlap the other calls; tested in PC3 cells
b-catenin transl = modulators of beta-catenin nuclear translocation; HeLa beta-catenin nuclear translocation, immunofluorescence imaging; nuclear translocation activity, % at 5 µM; actives 0.3% (n = 190,000);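 active means nuclear translocation activity above 50% at 5 µM, with a well cell count of 50 or more; inconclusive means wells under 50 cells across six images, flagged as toxic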;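 further: per-cell ratio of nuclear to cytoplasmic median beta-catenin stain intensity; plate controls were DMSO negative control for no effect and GSK-3 inhibitor IX positive control for full effect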
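Technique: fluorescence imaging of beta-catenin antibody stain plus DAPI / Material: human HeLa cell line / Incubation: compound treatment 24 h, 37°C, 5% CO2 / Read-out basis: % activation of per-cell nuclear versus cytoplasmic median beta-catenin signal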
MT stabilizer = microtubule stabilization, imaging screen; HeLa tubulin immunostaining HCS, 24 h; share of cells brighter than vehicle mean+2SD; % tubulin-high responders, % at 10 µM; actives 0.83% (n = 200,000);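 active means plate Z-score above 3 for both tubulin-high and condensed-nucleus cell shares, with cell loss under 80%, at 10 µM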;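 further: anti alpha tubulin signal scored within the nucleus-defined area of each cell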
ROMK primary = modulators of human ROMK potassium channel; Tet-inducible ROMK, thallium flux fluorescence; actives lie on both sides; B-score at 10 µM; actives 2% (n = 130,000); AID 1918;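 active means signal ratio slope over the read window, or its plate-corrected B-score, at least 3 SD from the plate mean, either direction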;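 further: B-score of the F/F0 ratio slope over 7 to 12 s after thallium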
Target sequence (P48048 whole entry, looked up): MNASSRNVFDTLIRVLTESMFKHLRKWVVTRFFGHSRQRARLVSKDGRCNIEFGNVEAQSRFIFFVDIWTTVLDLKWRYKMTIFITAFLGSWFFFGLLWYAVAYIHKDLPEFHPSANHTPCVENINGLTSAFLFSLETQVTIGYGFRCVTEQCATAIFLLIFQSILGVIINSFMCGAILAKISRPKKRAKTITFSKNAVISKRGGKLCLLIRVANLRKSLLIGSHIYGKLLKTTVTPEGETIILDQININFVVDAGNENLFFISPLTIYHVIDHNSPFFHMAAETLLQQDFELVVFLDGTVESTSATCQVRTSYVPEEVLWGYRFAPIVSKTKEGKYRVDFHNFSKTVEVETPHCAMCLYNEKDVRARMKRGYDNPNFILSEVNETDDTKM
INS promoter inh = TRM-6 insulin promoter activity inhibition. actives 0.9% (n = 130,000). TRM-6 cells (human fetal islet line), insulin promoter-eGFP reporter, imaging; reporter expression induced with tamoxifen. inhibition, % at 2 µM;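 active means inhibition above the mean plus 3 SD, with well images judged a real hit on visual review, cut at about 60% in these data, passing the limit was not always enough; inconclusive means inhibition over the cutoff but images rejected on review; inactive means inhibition not above the cutoff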
The depositor's hits bear a star; i = inactive; ? = inconclusive; nt = no result shown. In the library only some 2.4% were active in any assay of this set; here they are far more common.

SMILES	HSV augment	b-catenin transl	MT stabilizer	ROMK primary	INS promoter inh
COc1ccc(-c2noc(-c3ccoc3C)n2)cc1	i	2	10*	0.48	nt
O=C(NCc1ccc2c(c1)OCO2)C1(S(=O)(=O)c2ccccc2)CC1	i	nt	3	nt	93*
COc1ccccc1C1CC(c2ccc(Br)cc2)=NN1C(=O)c1cccnc1 (stereo unspecified)	i	83*	15*	nt	28
O=C(Nc1ccc2c(c1)OCCO2)c1ccc(Br)c(S(=O)(=O)N2CCOCC2)c1	i	-3	3	-1.6	0
O=C(Cc1ccccc1)Nc1cccc(-c2nnc(-c3ccco3)o2)c1	i	nt	5	-1.5	nt
CC(=O)NC(C)C(=O)OCC(=O)Nc1ccc(Br)cc1 (stereo unspecified)	i	-3	1	0.56	89*
CC1(C)CC(=O)C=C(NCCc2c[nH]c3ccccc23)C1	i	-2	nt	nt	nt
Cc1cccc2sc(NNC(=O)c3ccc(S(=O)(=O)N4CCCC(C)C4)cc3)nc12 (stereo unspecified)	nt	-3	10	-1.6	65*
COCCN1C=C(C(=O)OC)C(c2ccc(OC)c(OC)c2)C(C(=O)OC)=C1	i	-1	4	0.44	71*
O=C(CCl)Nc1cccc(S(=O)(=O)N2CCCCCC2)c1	i	31	13*	nt	nt
CC1(C)Cc2c(sc3ncnc(N)c23)CO1	i	-1	2	0.063	83*
CCOC(=O)N1CCN(S(=O)(=O)c2ccc(C(=O)NNc3nc4c(C)cccc4s3)cc2)CC1	i	1	2	2.1	-67
CCOc1cc(/C=C(\C#N)C(=O)Nc2ccccc2[N+](=O)[O-])ccc1OCc1cccc2ccccc12	i	0	7	0.023	45
O=C(NCc1ccc2c(c1)OCO2)c1cc([N+](=O)[O-])ccc1N1CCCCC1	i	107*	16*	1.6	-144
Cc1ccc(-c2cc(C(=O)N/N=C/C(Br)=C/c3ccccc3)n[nH]2)o1	i	5	12*	-0.24	nt
COc1ccc(Cl)cc1-c1nc(-c2ccncc2)no1	i	0	3	-0.019	81*
O=C(Nc1nc(-c2cccs2)c(-c2cccs2)s1)C1CCCC1	i	0	3	nt	-34
O=C(c1ccc(Cl)cc1)c1cc([N+](=O)[O-])ccc1N1CCOCC1	i	48	10	1.7	nt
Cc1ccc(C)c2nc3sc(C(=O)N4CCOCC4)c(N)c3cc12	i	43	28*	nt	-36
COCCn1c(-c2ccc(OC)cc2)nc2ccccc21	i	4	2	-0.13	27
O=C(NCc1ccc(N2CCCC2=O)cc1)c1ccc(F)cc1	i	-2	9.4*	-1.5	nt
COc1ccc(OC)c(NS(=O)(=O)c2ccc(Br)s2)c1	i	-1	9.6*	0.46	-14
Cc1nn2cc(-c3cccc(Cl)c3)cnc2c1Cl	i	70*	20*	1.4	nt
Cc1cc(C)c(S(=O)(=O)NCC(=O)NCc2ccccn2)c(C)c1	i	3	4	-0.23	-41
CC(=O)Nc1ccc(S(=O)(=O)Nc2ccc(C)c([N+](=O)[O-])c2)cc1	i	-1	4	-0.46	27
SMILES	HSV augment	b-catenin transl	MT stabilizer	ROMK primary	INS promoter inh
Cc1cc(C)c(OCC(=O)Nc2ccc(NC(=O)c3ccco3)cc2)c([N+](=O)[O-])c1	i	2	4	0.14	64*
COc1ccc(C(=O)Nc2sc3c(c2C#N)CCN(C(C)=O)C3)cc1	i	60*	14*	1.8	-118
CCCOc1ccc(C(=O)NCC(c2ccco2)N(C)C)cc1OC (stereo unspecified)	i	-1	4	-0.28	nt
CC(CCc1ccccc1)NC(=O)CCNC(=O)Cn1ccc2ccccc2c1=O (stereo unspecified)	i	1	10	-0.056	nt
Cc1ccc(C(C(=O)NC2CCCCC2)N(Cc2ccco2)C(=O)Cn2cnc3ccccc32)cc1 (stereo unspecified)	i	4	2	-3.3*	25
Cc1cc(C)c2nc3sc(C(=O)N4CCOCC4)c(N)c3cc2c1	i	72*	nt	nt	nt
Cc1ccccc1N(CC(=O)Nc1ccc(S(=O)(=O)N2CCOCC2)cc1)S(C)(=O)=O	i	2	4	1.6	nt
COc1cc(Cn2c(-c3nonc3N)nc3ccccc32)ccc1C	i	nt	15	nt	-284
COc1ccc(NC(=S)NNC(=O)c2ccccc2OC(F)F)cc1	i	16	36*	0.83	3
CCOc1ccccc1NC(=O)Cc1ccccc1OC	i	nt	6	0.44	81*
O=C(Nc1ccccc1Cc1ccccc1)c1ccccc1NS(=O)(=O)c1ccc(Cl)s1	nt	0	4	-3.5*	31
Cc1cc(S(=O)(=O)N2CCCOC2CNC(=O)C(=O)NCc2ccco2)ccc1F (stereo unspecified)	i	1	4	-0.034	nt
Cc1ccc(-n2c(C)cc(/C=c3/sc4nc5ccccc5n4c3=O)c2C)cc1	i	-4	1	0.73	13
CCOC(=O)c1ccc(CNCc2ccc(C)cc2)cc1	i	-1	4	-0.94	26
O=C(CCc1ccccc1)Nc1ccc(Cl)cn1	i	140*	36*	nt	-91
CC1=NNC(=O)/C1=C\c1cn(-c2ccccc2)nc1-c1ccc(F)cc1	i	5	22*	0.013	nt
COc1cccc(/C=C/C(=O)OCC(=O)Nc2ccc(N3CCOCC3)cc2)c1OC	i	0	4	-0.39	0
CCOc1ncccc1C(=O)N1CCN(S(=O)(=O)c2ccccc2)CC1	i	-4	2	0.035	-27
CCOc1ccc(CC(=O)NNC(=S)NC)cc1Br	i	0	nt	nt	nt
O=C(C[n+]1ccc(CCSc2ccc(F)cc2)cc1)c1ccccc1	i	-2	2	-2.3	nt
COc1ccc(CC(=O)NCc2n[nH]c(=S)n2-c2cccc(C)c2)cc1	i	-1	2	1.6	71*
COCCOC(=O)c1[nH]c2c(c1C)C(=O)CC(c1cccs1)C2 (stereo unspecified)	i	21	23*	1.1	-154
COCCNC(=O)COc1cccc2c1OC(C)(C)C2	nt	-1	2	0.86	-14
CC(C)c1nc(SCC(=O)Nc2ccc3c(c2)OCCO3)c2c(=O)n(C)c(=O)n(C)c2n1	i	2	22*	nt	nt
Cc1cc(C(=O)CCl)c(C)n1-c1ccon1	i	-2	4	-0.068	82*
C=CCSC1=NC(=O)/C(=C/c2cccs2)S1	nt	-4	2	-5.7*	8
Cc1ccc(NC(=O)NCc2ccccn2)cc1	i	-1	3	-0.88	-74
